{"source": "ChEMBL document CHEMBL1156540", "about": "“Remarkable DNA binding affinity and potential anticancer activity of pyrrolo[2,1-c][1,4]benzodiazepine-naphthalimide conjugates linked through piperazine side-armed alkane spacers” (Bioorg Med Chem, 2008)"}
{"test_system": "DNA", "experiment": "Binding affinity to calf thymus DNA assessed as helix melting temperature at 20 uM after 18 hrs by thermal denaturation assay", "type": "nucleic-acid assay", "settings": "Bos taurus", "in_short": "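Calf thymus duplex DNA (100 µM in phosphate) with ligand at 20 µM (1:5 ligand/DNA molar ratio), added from concentrated DMSO stock into 10 mM sodium phosphate, 1 mM EDTA, pH 7.00. Incubated at 37 °C before melting. Absorbance followed at 260 nm while heating 1 °C/min over 40–95 °C. Tm taken from maxima of d(A260)/dT derivative plots; ΔTm relative to DNA alone.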", "units": {"ΔTm": "°C"}}
{"smiles": "COc1cc2c(cc1OCCCOc1cc3c(cc1OC)C(=O)N1CCC[C@H]1C=N3)N=C[C@@H]1CCCN1C2=O", "ΔTm": 15.1}
{"smiles": "COc1cc2c(cc1OCCCCN1CCN(CCCCN3C(=O)c4cccc5cccc(c45)C3=O)CC1)N=C[C@@H]1CCCN1C2=O", "ΔTm": 20.8}
{"smiles": "COc1cc2c(cc1OCCCN1CCN(CCN3C(=O)c4cccc5cccc(c45)C3=O)CC1)N=C[C@@H]1CCCN1C2=O", "ΔTm": 26.5}
{"smiles": "COc1cc2c(cc1OCCCN1CCN(CCCN3C(=O)c4cccc5cccc(c45)C3=O)CC1)N=C[C@@H]1CCCN1C2=O", "ΔTm": 12.9}
{"smiles": "COc1cc2c(cc1O)N=C[C@@H]1CCCN1C2=O", "ΔTm": 0.7}
{"smiles": "COc1cc2c(cc1OCCCCN1CCN(CCN3C(=O)c4cccc5cccc(c45)C3=O)CC1)N=C[C@@H]1CCCN1C2=O", "ΔTm": 23.9}
{"smiles": "COc1cc2c(cc1OCCN1CCN(CCN3C(=O)c4cccc5cccc(c45)C3=O)CC1)N=C[C@@H]1CCCN1C2=O", "ΔTm": 22.7}
{"test_system": "HOP-62", "experiment": "Cytotoxicity against human Hop62 cells by SRB assay", "type": "functional, cell-based", "settings": "not given", "in_short": "(§1)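 Human tumour lines given dose–response treatment, with growth or viability estimated by sulforhodamine B protein staining. IC50 is the dose giving 50% growth inhibition versus untreated controls, read from IC50 graphs. Triplicate wells; each experiment repeated three times.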", "units": {"IC50": "nM"}}
{"smiles": "COc1cc2c(cc1OCCCN1CCN(CCN3C(=O)c4cccc5cccc(c45)C3=O)CC1)N=C[C@@H]1CCCN1C2=O", "IC50": "< 1000"}
{"smiles": "COc1cc2c(cc1OCCCCN1CCN(CCN3C(=O)c4cccc5cccc(c45)C3=O)CC1)N=C[C@@H]1CCCN1C2=O", "IC50": "< 1000"}
{"smiles": "COc1cc2c(cc1OCCN1CCN(CCN3C(=O)c4cccc5cccc(c45)C3=O)CC1)N=C[C@@H]1CCCN1C2=O", "IC50": 1200}
{"test_system": "SiHa", "experiment": "Cytotoxicity against human SiHa cells by SRB assay", "type": "functional, cell-based", "settings": "not given", "in_short": "as §1", "units": {"IC50": "nM"}}
{"smiles": "COc1cc2c(cc1OCCCN1CCN(CCN3C(=O)c4cccc5cccc(c45)C3=O)CC1)N=C[C@@H]1CCCN1C2=O", "IC50": 700}
{"smiles": "COc1cc2c(cc1OCCCCN1CCN(CCN3C(=O)c4cccc5cccc(c45)C3=O)CC1)N=C[C@@H]1CCCN1C2=O", "IC50": 800}
{"smiles": "COc1cc2c(cc1OCCN1CCN(CCN3C(=O)c4cccc5cccc(c45)C3=O)CC1)N=C[C@@H]1CCCN1C2=O", "IC50": 1000}
{"test_system": "MCF7", "experiment": "Cytotoxicity against human MCF7 cells by SRB assay", "type": "functional, cell-based", "settings": "not given", "in_short": "as §1", "units": {"IC50": "nM"}}
{"smiles": "COc1cc2c(cc1OCCCN1CCN(CCN3C(=O)c4cccc5cccc(c45)C3=O)CC1)N=C[C@@H]1CCCN1C2=O", "IC50": 500}
{"smiles": "COc1cc2c(cc1OCCCCN1CCN(CCN3C(=O)c4cccc5cccc(c45)C3=O)CC1)N=C[C@@H]1CCCN1C2=O", "IC50": 500}
{"smiles": "COc1cccc2c1C(=O)c1c(O)c3c(c(O)c1C2=O)C[C@@](O)(C(=O)CO)C[C@@H]3O[C@H]1C[C@H](N)[C@H](O)[C@H](C)O1", "note": "[DOXORUBICIN]", "IC50": 500}
{"smiles": "COc1cc2c(cc1OCCN1CCN(CCN3C(=O)c4cccc5cccc(c45)C3=O)CC1)N=C[C@@H]1CCCN1C2=O", "IC50": 1400}
{"test_system": "ZR-75-1", "experiment": "Cytotoxicity against human ZR751 cells by SRB assay", "type": "functional, cell-based", "settings": "not given", "in_short": "as §1", "units": {"IC50": "nM"}}
{"smiles": "COc1cc2c(cc1OCCCN1CCN(CCN3C(=O)c4cccc5cccc(c45)C3=O)CC1)N=C[C@@H]1CCCN1C2=O", "IC50": "< 1000"}
{"smiles": "COc1cc2c(cc1OCCCCN1CCN(CCN3C(=O)c4cccc5cccc(c45)C3=O)CC1)N=C[C@@H]1CCCN1C2=O", "IC50": "< 1000"}
{"smiles": "COc1cc2c(cc1OCCN1CCN(CCN3C(=O)c4cccc5cccc(c45)C3=O)CC1)N=C[C@@H]1CCCN1C2=O", "IC50": "< 1000"}
{"test_system": "PC-3", "experiment": "Cytotoxicity against human PC3 cells by SRB assay", "type": "functional, cell-based", "settings": "not given", "in_short": "as §1", "units": {"IC50": "nM"}}
{"smiles": "COc1cc2c(cc1OCCCN1CCN(CCN3C(=O)c4cccc5cccc(c45)C3=O)CC1)N=C[C@@H]1CCCN1C2=O", "IC50": 500}
{"smiles": "COc1cc2c(cc1OCCCCN1CCN(CCN3C(=O)c4cccc5cccc(c45)C3=O)CC1)N=C[C@@H]1CCCN1C2=O", "IC50": 500}
{"smiles": "COc1cc2c(cc1OCCN1CCN(CCN3C(=O)c4cccc5cccc(c45)C3=O)CC1)N=C[C@@H]1CCCN1C2=O", "IC50": 800}
{"test_system": "COLO 205", "experiment": "Cytotoxicity against human Colo205 cells by SRB assay", "type": "functional, cell-based", "settings": "not given", "in_short": "as §1", "units": {"IC50": "nM"}}
{"smiles": "COc1cc2c(cc1OCCCN1CCN(CCN3C(=O)c4cccc5cccc(c45)C3=O)CC1)N=C[C@@H]1CCCN1C2=O", "IC50": 500}
{"smiles": "COc1cc2c(cc1OCCCCN1CCN(CCN3C(=O)c4cccc5cccc(c45)C3=O)CC1)N=C[C@@H]1CCCN1C2=O", "IC50": 500}
{"smiles": "COc1cc2c(cc1OCCN1CCN(CCN3C(=O)c4cccc5cccc(c45)C3=O)CC1)N=C[C@@H]1CCCN1C2=O", "IC50": 1600}
{"test_system": "A2780", "experiment": "Cytotoxicity against human A2780 cells by SRB assay", "type": "functional, cell-based", "settings": "not given", "in_short": "as §1", "units": {"IC50": "nM"}}
{"smiles": "COc1cc2c(cc1OCCCN1CCN(CCN3C(=O)c4cccc5cccc(c45)C3=O)CC1)N=C[C@@H]1CCCN1C2=O", "IC50": 500}
{"smiles": "COc1cc2c(cc1OCCCCN1CCN(CCN3C(=O)c4cccc5cccc(c45)C3=O)CC1)N=C[C@@H]1CCCN1C2=O", "IC50": 600}
{"smiles": "COc1cc2c(cc1OCCN1CCN(CCN3C(=O)c4cccc5cccc(c45)C3=O)CC1)N=C[C@@H]1CCCN1C2=O", "IC50": 500}
